Measurements as given in ChEMBL document CHEMBL4706495, “A novel class of small molecule inhibitors with radioprotective properties” (Eur J Med Chem, 2020).
Activity calls are given as the source filed them. The rule behind the calls is not given here.

Key:
A549 [1] = experiment: Cytotoxicity against human A549 cells assessed as maximum tolerated concentration incubated for 24 hrs by MTT assay; assay type: functional
Method in brief: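 A-549 cells in DMEM with 10% FBS and 1% penicillin-streptomycin, left to attach overnight. Compounds made up in PBS, serially diluted in DMEM, incubated 24 h, then viability read by MTT reduction against untreated controls on each plate. MTC taken as the highest concentration showing no significant difference from non-treated control (t-test).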

HeLa [2] = experiment: Cytotoxicity against human HeLa cells assessed as cell viability at 100 uM measured after 48 hrs by WST-1 assay relative to control; assay type: functional; conditions: read-out: Activity
Method in brief: (§1)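 Ten-line human panel (9 cancer, 1 non-cancerous). Cells were seeded at a pre-established optimal density (500–30 × 10³ per well) and settled overnight. Compounds came from 10 mM DMSO stocks and were tested at two concentrations. WST-1 readout followed the manufacturer's protocol at the end of cultivation. Viability is expressed as % of untreated control cells, mean of three independent experiments.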

MCF7 [3] = experiment: Cytotoxicity against human MCF7 cells assessed as cell viability at 10 uM measured after 48 hrs by WST-1 assay relative to control; assay type: functional; conditions: read-out: Activity; method in brief: as §1
Jurkat [4] = experiment: Cytotoxicity against human Jurkat cells assessed as cell viability at 10 uM measured after 48 hrs by WST-1 assay relative to control; assay type: functional; conditions: read-out: Activity; method in brief: as §1
[5] = Toxicity in C57Bl/6 mouse assessed as mouth death at 100 mg/kg, ip measured after 30 days; assay type: organism-based; conditions: in vivo, 720 h, time 30 day
Method in brief: (§2)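 Safety in C57Bl/6 mice (27 ± 3 g) given a single 100 mg/kg i.p. injection without irradiation. Deaths, adverse effects and body weight followed over 30 days against an untreated control group. Weight reported as change from day 0.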

A549 [6] = experiment: Cytotoxicity against human A549 cells assessed as cell viability at 100 uM measured after 48 hrs by WST-1 assay relative to control; assay type: functional; conditions: read-out: Activity; method in brief: as §1
Mus musculus [7] = experiment: Radioprotective activity in C57Bl/6 mouse assessed as increase in absolute NK population at 100 mg/kg, ip pretreated with compound for 5 min followed by gamma irradiation at 8.5 Gy and measured after 30 days by flow cytometry; assay type: functional, organism-based
Method in brief: (§3)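 C57Bl/6 mice receive 100 mg/kg i.p. 5 min before a single 8.5 Gy ⁶⁰Co γ dose. At 7, 12 and 30 days post-irradiation, 100 µl peripheral blood is stained with anti-CD3ε, CD19 and NK1.1 antibodies for 30 min at 4 °C in the dark. Samples are washed twice and analysed by flow cytometry for T, B and NK cells. Mean ± SEM.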

[8] = Toxicity in C57Bl/6 mouse assessed as adverse effects at 100 mg/kg, ip measured after 30 days; assay type: organism-based; conditions: in vivo, 720 h, time 30 day; method in brief: as §2
[9] = Cytotoxicity against human MRC5 cells assessed as cell viability at 100 uM measured after 48 hrs by WST-1 assay relative to control; assay type: cell-based; conditions: read-out: Activity; method in brief: as §1
SAOS-2 [10] = experiment: Cytotoxicity against human SAOS-2 cells assessed as cell viability at 100 uM measured after 48 hrs by WST-1 assay relative to control; assay type: functional; conditions: read-out: Activity; method in brief: as §1
[11] = Toxicity in C57Bl/6 mouse assessed as average body weight at 100 mg/kg, ip measured after 30 days (reference value: 27 +/ 3.2 g); assay type: organism-based; conditions: in vivo, 720 h, time 30 day
MOLT-4 [12] = experiment: Cytotoxicity against human MOLT-4 cells assessed as cell viability at 100 uM measured after 48 hrs by WST-1 assay relative to control; assay type: functional; conditions: read-out: Activity; method in brief: as §1
A549 [13] = experiment: Cytotoxicity against human A549 cells assessed as cell viability at 10 uM measured after 48 hrs by WST-1 assay relative to control; assay type: functional; conditions: read-out: Activity; method in brief: as §1
MCF7 [14] = experiment: Cytotoxicity against human MCF7 cells assessed as cell viability at 100 uM measured after 48 hrs by WST-1 assay relative to control; assay type: functional; conditions: read-out: Activity; method in brief: as §1
A2780 [15] = experiment: Cytotoxicity against human A2780 cells assessed as cell viability at 100 uM measured after 48 hrs by WST-1 assay relative to control; assay type: functional; conditions: read-out: Activity; method in brief: as §1
Mus musculus [16] = experiment: Radioprotective activity in C57Bl/6 mouse assessed as increase in absolute T-lymphocytes at 100 mg/kg, ip pretreated with compound for 5 min followed by gamma irradiation at 8.5 Gy and measured after 30 days by flow cytometry; assay type: functional, organism-based; method in brief: as §3
[17] = Cytotoxicity against human MRC5 cells assessed as cell viability at 10 uM measured after 48 hrs by WST-1 assay relative to control; assay type: cell-based; conditions: read-out: Activity; method in brief: as §1
A549 [18] = experiment: Cytotoxicity against human A549 cells assessed as reduction in cell viability incubated for 24 hrs by MTT assay; assay type: functional, cell-based; conditions: A549, 24 h
Method in brief: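 A-549 cells in DMEM with 10% FBS and 1% penicillin-streptomycin were attached overnight. Compounds were prepared in PBS and serially diluted in DMEM, then incubated 24 h. Viability was read by colorimetric MTT reduction against an untreated control on each plate (100%). IC50 came from four-parameter nonlinear regression of the log concentration-response curve, mean ± SEM. MTC is the highest concentration not differing from control (t-test).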

Mus musculus [19] = experiment: Radioprotective activity in C57Bl/6 mouse assessed as average body weight at 100 mg/kg, ip administered 5 min prior to gamma-irradation at 8.5 Gy and measured after 30 days; assay type: functional
Mus musculus [20] = experiment: Radioprotective activity in C57Bl/6 mouse assessed as average body weight at 100 mg/kg, ip administered 5 min prior to gamma-irradation at 8.5 Gy and measured immediately (reference value: 25.4 +/- 2.6 g); assay type: functional
MOLT-4 [21] = experiment: Radioprotective activity against gamma irradiation-induced apoptosis in human MOLT-4 cells assessed as viable cells at 100 uM pretreated with compound for 1 hr followed by gamma irradiation and measured after 24 hrs by annexinV/propidium iodide staining based flow cytometry (reference value: 40 %); assay type: functional; conditions: MOLT-4, light or radiation study, time 25 hrs, read-out: Activity
HT-29 [22] = experiment: Cytotoxicity against human HT-29 cells assessed as cell viability at 10 uM measured after 48 hrs by WST-1 assay relative to control; assay type: functional; conditions: read-out: Activity; method in brief: as §1
PANC-1 [23] = experiment: Cytotoxicity against human PANC-1 cells assessed as cell viability at 10 uM measured after 48 hrs by WST-1 assay relative to control; assay type: functional; conditions: read-out: Activity; method in brief: as §1
Mus musculus [24] = experiment: Radioprotective activity in C57Bl/6 mouse assessed as increase in absolute B-lymphocytes at 100 mg/kg, ip pretreated with compound for 5 min followed by gamma irradiation at 8.5 Gy and measured after 30 days by flow cytometry; assay type: functional, organism-based; method in brief: as §3
MOLT-4 [25] = experiment: Cytotoxicity against human MOLT-4 cells assessed as cell viability at 10 uM measured after 48 hrs by WST-1 assay relative to control; assay type: functional; conditions: read-out: Activity; method in brief: as §1
PANC-1 [26] = experiment: Cytotoxicity against human PANC-1 cells assessed as cell viability at 100 uM measured after 48 hrs by WST-1 assay relative to control; assay type: functional; conditions: read-out: Activity; method in brief: as §1
HT-29 [27] = experiment: Cytotoxicity against human HT-29 cells assessed as cell viability at 100 uM measured after 48 hrs by WST-1 assay relative to control; assay type: functional; conditions: read-out: Activity; method in brief: as §1
SAOS-2 [28] = experiment: Cytotoxicity against human SAOS-2 cells assessed as cell viability at 10 uM measured after 48 hrs by WST-1 assay relative to control; assay type: functional; conditions: read-out: Activity; method in brief: as §1
HeLa [29] = experiment: Cytotoxicity against human HeLa cells assessed as cell viability at 10 uM measured after 48 hrs by WST-1 assay relative to control; assay type: functional; conditions: read-out: Activity; method in brief: as §1
Jurkat [30] = experiment: Cytotoxicity against human Jurkat cells assessed as cell viability at 100 uM measured after 48 hrs by WST-1 assay relative to control; assay type: functional; conditions: read-out: Activity; method in brief: as §1
Mus musculus [31] = experiment: Radioprotective activity in C57Bl/6 mouse assessed as body weight gain at 100 mg/kg, ip administered 5 min prior to gamma-irradation at 8.5 Gy measured after 30 days relative to control; assay type: functional
Mus musculus [32] = experiment: Radioprotective activity in C57Bl/6 mouse assessed as median survival time at 100 mg/kg, ip administered 5 min prior to gamma-irradation at 8.5 Gy and measured after 30 days (reference value: 12 days); assay type: functional
[33] = Toxicity in C57Bl/6 mouse assessed as change in body weight at 100 mg/kg, ip measured after 30 days (reference value: 103 +/- 12 %); assay type: organism-based; conditions: in vivo, 720 h, time 30 day
A2780 [34] = experiment: Cytotoxicity against human A2780 cells assessed as cell viability at 10 uM measured after 48 hrs by WST-1 assay relative to control; assay type: functional; conditions: read-out: Activity; method in brief: as §1
[35] = Toxicity in C57Bl/6 mouse assessed as average body weight at 100 mg/kg, ip and measured immediately (reference value: 26.3 +/- 2.4 g); assay type: organism-based; conditions: in vivo

## COc1ccccc1OCC(O)CN1CCN(CCO)CC1 (stereo not given)
A549 [1]
  MTD: 1.56 mM
HeLa [2]
  viability at 100 µM: 99%
MCF7 [3]
  viability at 10 µM: 99%
Jurkat [4]
  viability at 10 µM: 106%
[5]
  Activity: Non-Toxic
A549 [6]
  viability at 100 µM: 109%
Mus musculus [7]
  Activity: Active
[8]
  Activity: Non-Toxic
[9]
  viability at 48 h, 100 µM: 109%
SAOS-2 [10]
  viability at 100 µM: 82%
[11]
  Activity: 28.5 g
MOLT-4 [12]
  viability at 100 µM: 76%
A549 [13]
  viability at 10 µM: 91%
MCF7 [14]
  viability at 100 µM: 95%
A2780 [15]
  viability at 100 µM: 78%
Mus musculus [16]
  Activity: Active
[17]
  viability at 48 h, 10 µM: 90%
A549 [18]
  IC50: 9.27 mM
Mus musculus [19]
  Activity: 27.6 g
Mus musculus [20]
  Activity: 26.8 g
MOLT-4 [21]
  viability at 100 µM: 59%
HT-29 [22]
  viability at 10 µM: 93%
PANC-1 [23]
  viability at 10 µM: 100%
Mus musculus [24]
  Activity: Active
MOLT-4 [25]
  viability at 10 µM: 100%
PANC-1 [26]
  viability at 100 µM: 115%
HT-29 [27]
  viability at 100 µM: 143%
SAOS-2 [28]
  viability at 10 µM: 106%
HeLa [29]
  viability at 10 µM: 93%
Jurkat [30]
  viability at 100 µM: 86%
Mus musculus [31]
  Activity: 102%
Mus musculus [32]
  MST: 13 days
[33]
  Activity: 102%
A2780 [34]
  viability at 10 µM: 100%
[35]
  Activity: 27.9 g
